From publication PMC10441371 (bioRxiv, 2023)
Entries after “also recorded” stand apart in the source; their conditions may differ. Structures can show the parent of a compound that is named as a salt. Where two headings read alike, the source gives them in different places.

How the values were obtained:
[1] = type: in vivo, Sprague Dawley rats; details: for Levels in liver, mean (SD): wet weight; for Detection in the brain: PCB 52 exposed rats
thyroid hormone receptor = details: ref Kitamura et al., 2005; cited from earlier work
estrogenic activity = details: ref Kitamura et al., 2005; cited from earlier work
SULT2A1 = details: ref Parker et al., 2018; cited from earlier work
N27 cell line = details: ref Rodriguez et al., 2018; cited from earlier work
SULT1E1 = details: ref Parker et al., 2018; cited from earlier work
SH-SY5Y cell line = details: ref Rodriguez et al., 2018; cited from earlier work
[2] = male rats, single IP dose 150 mg/kg BW; ref Parkinson et al., 1983; cited from earlier work
[3] = General toxicity: body and organ weights after IP exposure; type: in vivo, Sprague Dawley rats
Method in brief: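 Rats were female Sprague Dawley, 4–5 weeks old and 75–100 g, acclimated 1 week. Each received a single IP dose of corn oil vehicle or test compound at 1, 10 or 100 mg/kg BW. Body weight was recorded at 5 time points over 3 weeks. After CO2 euthanasia, liver, spleen and thymus were excised; liver weight was adjusted for body weight. Groups were compared by one-way ANOVA with Tukey, p<0.05.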

[4] = test system: dopamine and its metabolites, DOPAL and DOPAC; assay: Dopamine and metabolites analysis in striatum; type: in vivo, Sprague Dawley rats; details: different doses of PCB 52 IP, 3 weeks post injection, vs vehicle
Method in brief: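 Female Sprague Dawley rats (4–5 weeks, 75–100 g, acclimated 1 week) got a single IP injection of corn oil or test compound in corn oil at 1, 10 or 100 mg/kg BW. They were euthanized after 3 weeks by CO2 and thoracotomy. Nigrostriatal tissue was homogenized in ice-cold 0.3 M perchloric acid and spun at 10,000 g for 10 min. Supernatant went to capillary HPLC with coulometric detection (guard +350, E1 −150, E2 +200 mV). Values are pmol/mg tissue; ANOVA with Tukey.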

CYP2B = details: PCB 52 exposure; ref Parkinson et al., 1983; cited from earlier work
[5] = test system: endogenous serum metabolites; assay: Targeted metabolomics of serum samples; type: in vivo, Sprague Dawley rats; details: 0 to 100 mg/kg BW IP, 3 weeks
Method in brief: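 In female Sprague Dawley rats, serum was taken 3 weeks after a single IP dose of vehicle or 1–100 mg/kg test compound. Heart blood clotted ≥30 min at room temperature and was spun at 2,500 g (10 min, 4°C). Extracts (solvent:sample 18:1, −20°C 1 h) were methoximated (60°C 1 h), then TMS-derivatized (60°C 30 min). GC-Orbitrap analysis used EI full scan m/z 56.7–850 against a 94-metabolite list. Intensities were total-normalized; data were analyzed by PLS-DA and dose linear regression with Benjamini-Hochberg FDR.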

[6] = 10 mg/kg BW PCB 52 IP, 3 weeks after dosing, N = 3
[7] = 100 mg/kg BW PCB 52 IP, 3 weeks after dosing, N = 5
[8] = 1, 10 or 100 mg/kg BW IP, 3 weeks, body weight-adjusted, vs vehicle
[9] = no dose-response relationship observed

Structure (SMILES): Oc1cc(Cl)c(-c2cc(Cl)ccc2Cl)cc1Cl [4-OH-PCB 52, 2,5-dichloro-4-(2,5-dichlorophenyl)phenol]
- Levels in liver, mean (SD) [1, 6]: 0.15 ng/g
- Levels in liver, mean (SD) [1, 7]: 0.57 ng/g
- Detection in the brain [1]: observed in the brain of one animal
- Detection in adipose tissue ([1]; high-dose group (100 mg/kg BW)): detected only in adipose tissue from one animal
- Affinity for the thyroid hormone receptor (thyroid hormone receptor): low affinity
- Estrogenic activity in vitro (estrogenic activity): low estrogenic activity
- Inhibition of SULT2A1 (SULT2A1): inhibitors

Structure (SMILES): O=S(=O)(O)Oc1cc(Cl)c(-c2cc(Cl)ccc2Cl)cc1Cl [PCB 52 sulfate]
- Toxicity (N27 cell line): low micromolar range
- Inhibition of SULT1E1 (SULT1E1): inhibitor
- Toxicity (SH-SY5Y cell line): low micromolar range
- Inhibition of SULT2A1 (SULT2A1): inhibitors

Structure (SMILES): Clc1ccc(Cl)c(-c2cc(Cl)ccc2Cl)c1 [PCB 52, 2,2',5,5'-Tetrachlorobiphenyl]
- Bodyweight-adjusted liver weights vs control [2]: not significantly different
- Effect on bodyweight-adjusted liver weights ([3]; 10 mg/kg BW IP, 3 weeks, vs vehicle group, p < 0.05): significantly smaller; also recorded: significant decrease
- Effect on overall body weight ([3]; 1, 10 or 100 mg/kg BW IP, 3-week study, vs vehicle): did not affect; also recorded: no significant impact
- Effect on spleen weights [3, 8]: did not affect
- Effect on thymus weights [3, 8]: did not affect
- Ratio of mean PCB 52 tissue levels, 100 mg/kg BW vs 10 mg/kg BW dose group ([1]; brain (lowest ratio)): 2.9
- Ratio of mean PCB 52 tissue levels, 100 mg/kg BW vs 10 mg/kg BW dose group ([1]; highest ratio among tissues, tissue not given): 5.6
- Ratio of mean PCB 52 levels, 10 mg/kg BW vs 1 mg/kg BW dose group ([1]; liver): ~7.0 times
- Ratio of mean PCB 52 levels, 10 mg/kg BW vs 1 mg/kg BW dose group ([1]; serum): approximately 4.0 times
- Presence in tissues investigated (adipose, brain, liver, serum) ([1]; three weeks following the IP injection): present in all tissues investigated
- DOPAC levels in the striatum [4]: no significant differences; also recorded: not significantly different
- DOPAL levels in the striatum [4]: no significant differences; also recorded: not significantly different
- Dopamine levels in the striatum [4]: no significant differences; also recorded: not significantly different
- CYP2B enzyme activity in the rat liver (CYP2B): induced
- Serum L-cysteine levels [5]: decreased dose-dependent
- Serum L-histidine levels [5]: dose-dependent increase
- Serum cytosine levels [5]: decreased dose-dependent
- Serum erythrose levels [5]: decreased dose-dependent
- Serum glycine levels [5]: dose-dependent increase
- Serum orotic acid levels [5]: decreased dose-dependent
- Serum sphingosine levels [5]: decreased dose-dependent
- Serum linoleic acid levels [5, 9]: significantly affected
- Serum thymine levels [5, 9]: significantly affected
- Number of significantly altered serum metabolites ([5]; out of the 81 metabolites included, raw p-values < 0.05): 9

Structure (SMILES): Oc1cc(Cl)cc(-c2cc(Cl)ccc2Cl)c1Cl [X1-PCB 52, 2,2’,5,5’-tetrachlorobiphenyl-3-ol]
- Estimated mean level in the serum ([1]; 10 mg/kg BW PCB 52 IP, 3 weeks after dosing): 0.07 ng/kg BW
- Levels in liver, mean (SD) [1, 6]: 0.28 ng/g
- Levels in serum, mean (SD) [1, 7]: 0.69 ng/g
- Levels in liver, mean (SD) [1, 7]: 0.85 ng/g
- Detection in the brain [1]: observed in the brain of one animal
- Detection in adipose tissue ([1]; all other exposure groups (below high dose)): below the LOD
- Detection in adipose tissue ([1]; high-dose group (100 mg/kg BW)): present
